Assay results from different studies.
Compare with care: the assays were run in different laboratories.
LATS1: Serine/threonine-protein kinase LATS1 (LATS1, Homo sapiens, UniProt O95835)
CA1: Carbonic anhydrase 1 (CA1, Homo sapiens, UniProt P00915)
SLC18A2: Synaptic vesicular amine transporter (SLC18A2, Homo sapiens, UniProt Q05940)

Compound | target | assay | conditions | IC50
C=CCNc1c2c([nH]c(=O)c1C(=O)OCC)CCC2 | Gag-Pol polyprotein, reverse transcriptase (gag-pol, Human immunodeficiency virus 1, UniProt P03366) | enzyme activity, inhibitor | – | > 100 µM
OC1(c2ccc(-c3ccnc4[nH]cc(F)c34)cc2)CCCNC1 (centres unmarked) | LATS1 | target engagement in cells, BRET | – | 9.97 µM
Nc1nc2c(ncn2COCCO)c(=O)[nH]1 | CA1 | enzyme activity, inhibitor, absorbance | pH 7.4 | 10.8 µM
CC(=O)N1C[C@@H](C)[C@](O)(c2c(C)cc(-c3ccnc4[nH]cc(F)c34)cc2F)[C@@H](C)C1 | LATS1 | target engagement in cells, BRET | – | 0.077 µM
CCOCCn1c(C2CCN(CCc3ccc(C(C)(C)C(=O)O)cc3)CC2)nc2ccccc21 | CA1 | enzyme activity, inhibitor, absorbance | pH 7.4 | 14 µM
OC1(c2ccc(Cl)c(C(F)(F)F)c2)CCN(CCCC(c2ccc(F)cc2)c2ccc(F)cc2)CC1 | SLC18A2 | transporter uptake, inhibitor, radiometric | cell membranes | 0.594 µM
Cc1cc(-c2ccnc3[nH]cc(F)c23)cc(F)c1[C@@]1(O)[C@H](C)CN(C2CCS(=O)(=O)CC2)C[C@@H]1C | LATS1 | target engagement in cells, BRET | – | 0.136 µM
Clc1ccc(Cn2c(CN3CCCC3)nc3ccccc32)cc1 | SLC18A2 | transporter uptake, inhibitor | – | 7.23 µM
COc1ccnc(C[S+]([O-])c2nc3ccc(OC(F)F)cc3[nH]2)c1OC (centres unmarked) | CA1 | enzyme activity, inhibitor, absorbance | pH 7.4 | 10.6 µM
OC1(c2ccc(-c3ccnc4[nH]cc(F)c34)cc2)CNC1 | LATS1 | target engagement in cells, BRET | – | 28.4 µM
OCCOCCN1CCN(C(c2ccccc2)c2ccc(Cl)cc2)CC1 (centres unmarked) | CA1 | enzyme activity, inhibitor, absorbance | pH 7.4 | 15.1 µM
OC1(c2ccc(-c3ccnc4[nH]cc(F)c34)cc2)CCNC1 (centres unmarked) | LATS1 | target engagement in cells, BRET | – | 10.3 µM
COc1cc2ncnc(Nc3ccc(F)c(Cl)c3)c2cc1NC(=O)/C=C/CN1CCCCC1 | SLC18A2 | transporter uptake, inhibitor, radiometric | cell membranes | 0.433 µM
O=C(O)COCCN1CCN(C(c2ccccc2)c2ccc(Cl)cc2)CC1 (centres unmarked) | CA1 | enzyme activity, inhibitor, absorbance | pH 7.4 | 14.6 µM
CCCCN(CCCC)CCC(O)c1cc2c(Cl)cc(Cl)cc2c2cc(C(F)(F)F)ccc12 (centres unmarked) | SLC18A2 | transporter uptake, inhibitor, radiometric | cell membranes | 0.94 µM
Cc1cc(-c2ccnc3[nH]cc(F)c23)cc(F)c1[C@@]1(O)[C@H](C)CN(C2COC2)C[C@@H]1C | LATS1 | target engagement in cells, BRET | – | 0.058 µM
N#Cc1ccc2[nH]cc(CCCCN3CCN(c4ccc5oc(C(N)=O)cc5c4)CC3)c2c1 | SLC18A2 | transporter uptake, inhibitor, radiometric | cell membranes | 0.069 µM
CC(C)[C@H](N)C(=O)OCCOCn1cnc2c(=O)[nH]c(N)nc21 | Carbonic anhydrase 2 (CA2, Homo sapiens, UniProt P00918) | enzyme activity, inhibitor, absorbance | pH 7.4 | 9.1 µM
CCOc1ccccc1OCCN[C@H](C)Cc1ccc(OC)c(S(N)(=O)=O)c1 | SLC18A2 | transporter uptake, inhibitor | – | 1.86 µM
NC(=O)c1nnn(Cc2cc(Cl)c(C(=O)c3ccc(Cl)cc3)c(Cl)c2)c1N | Alpha-2A adrenergic receptor (ADRA2A, Homo sapiens, UniProt P08913) | cAMP, antagonist | – | 0.612 µM
